How the values were obtained:
[1] = Oxidative metabolic stability in mouse liver microsomes at 1 uM after 30 mins in presence of 1 mM NADPH; format: ADME, Microsome; conditions: for remaining at 0.5 h, 1 µM: liver microsomes, read-out: Stability; for Stability: microsomes, 0.5 h, 1 µM
Procedure, shortened: (§1)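 Oxidative stability: compound at 1 µM incubated 30 min at 37 °C in phosphate buffer with liver microsomes (0.5 mg/ml protein) plus 1 mM NADPH. Percent parent remaining reported. Human or mouse microsomes per line.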

[2] = (§2) Oxidative metabolic stability in human liver microsomes at 1 uM after 30 mins in presence of 1 mM NADPH; format: ADME, Microsome; conditions: liver microsomes, read-out: Stability; procedure, shortened: as §1
Gamma-secretase = assay: Inhibition of Gamma-secretase in human IMR-32 cells after 2 hrs by ELISA assay; format: cell-based
Procedure, shortened: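 γ-Secretase came from IMR-32 cell membranes, and compound was first diluted in DMSO. Reaction at 37 °C was started with MBPC-125 Swedish substrate, run for 2 h, then stopped with SDS. Cleaved substrate was measured by Aβ40-specific ELISA. Values are means of three experiments.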

Liver microsomes = assay: as §2; format: ADME, Microsome; conditions: microsomes, 0.5 h, 1 µM; procedure, shortened: as §1

| Compound | remaining at 0.5 h, 1 µM [1] [%] | remaining at 0.5 h, 1 µM [2] [%] | IC50 (Gamma-secretase) [nM] | Stability [1] | Stability (Liver microsomes) |
| --- | --- | --- | --- | --- | --- |
| CC1c2c[nH]nc2-c2ccc(OC(=O)N(C)C)cc2N1S(=O)(=O)c1ccc(Cl)cc1 (racemic) | 0 | 0 | 0.93 |  |  |
| N#Cc1ccc2c(c1)N(S(=O)(=O)c1ccc(C(F)(F)F)cc1)C(C1CC1)c1c[nH]nc1-2 (racemic) | 77 | 80 | 0.17 |  |  |
| CC1c2c[nH]nc2-c2ccc(OCc3ccccc3)cc2N1S(=O)(=O)c1ccc(Cl)cc1 (racemic) | 1 | 0 | 1.5 |  |  |
| Cc1nc2c(s1)N(S(=O)(=O)c1ccc(C(F)(F)F)cc1)C(C1CC1)c1c[nH]nc1-2 (racemic) | 8 | 31 | 24 |  |  |
| CC1c2c[nH]nc2-n2ccnc2N1S(=O)(=O)c1ccc(Cl)cc1 (racemic) | 56 | 74 | 27 |  |  |
| CC1c2cn[nH]c2-c2ccccc2N1S(=O)(=O)c1cccnc1 (racemic) | 3 |  | 140 |  |  |
| CC1c2c[nH]nc2-c2cc(F)ccc2N1S(=O)(=O)c1cn(C)cn1 (racemic) | 65 | 76 | 5500 |  |  |
| O=[N+]([O-])c1ccc(S(=O)(=O)N2c3cc(F)c(F)cc3-c3n[nH]cc3C2C2CC2)cc1 (racemic) |  |  | 40 | Not Active | Not Active |
| O=S(=O)(c1ccc(F)cc1)N1c2ccccc2-c2n[nH]cc2C1C1CC1 (racemic) | 11 | 8 | 0.42 |  |  |
| O=S(=O)(c1ccc(C(F)(F)F)cc1)N1c2cc(-n3ccnc3)ccc2-c2n[nH]cc2C1C1CC1 (racemic) | 55 | 59 | 0.24 |  |  |
| CC1c2cn[nH]c2-c2ccc(O)cc2N1S(=O)(=O)c1ccc(Cl)cc1 (racemic) | 27 | 50 | 0.65 |  |  |
| CC1c2c[nH]nc2-c2cc(Cl)sc2N1S(=O)(=O)c1ccc(C(F)(F)F)cc1 (racemic) | 18 | 3 | 4.5 |  |  |
| O=S(=O)(c1ccc(Cl)cc1)N1c2ccccc2-c2n[nH]cc2C1C1CC1 (racemic) | 15 | 4 | 0.17 |  |  |
| O=S(=O)(c1ccc(OC(F)(F)F)cc1)N1c2ccc(F)cc2-c2n[nH]cc2C1C1CC1 (racemic) | 55 | 60 | 0.37 |  |  |
| O=S(=O)(c1ccc(Cl)s1)N1c2cc(F)c(F)cc2-c2n[nH]cc2C1C1CC1 (racemic) | 9 | 4 | 0.52 |  |  |
| COc1ccc2c(c1)N(S(=O)(=O)c1ccc(Cl)cc1)C(C)c1c[nH]nc1-2 (racemic) | 1 | 1 | 2 |  |  |
| COC(=O)c1ccc2c(c1)N(S(=O)(=O)c1ccc(C(F)(F)F)cc1)C(C1CC1)c1c[nH]nc1-2 (racemic) |  |  | 0.26 | Not Active | Not Active |
| O=S(=O)(c1ccc(Cl)cn1)N1c2ccc(F)cc2-c2n[nH]cc2C1C1CC1 (racemic) | 49 | 62 | 1.3 |  |  |
| O=S(=O)(c1ccc(C(F)(F)F)cc1)N1c2ccccc2-c2n[nH]cc2C1C1CC1 (racemic) | 49 | 45 | 0.31 |  |  |
| O=S(=O)(c1ccc(C(F)(F)F)cc1)N1c2cc(-c3cscn3)ccc2-c2n[nH]cc2C1C1CC1 (racemic) | 32 | 60 | 0.41 |  |  |
| O=S(=O)(c1ccccc1)N1c2ccccc2-c2n[nH]cc2C1C1CC1 (single isomer, unassigned; enantiomer 1) |  |  | 4.2 | Not Active | Not Active |
| O=S(=O)(c1ncc(Cl)s1)N1c2cc(F)c(F)cc2-c2n[nH]cc2C1C1CC1 (single isomer, unassigned; enantiomer 2) | 4 | 23 | 0.46 |  |  |
| O=S(=O)(c1ccc(C(F)(F)F)cc1)N1c2cc(I)ccc2-c2n[nH]cc2C1C1CC1 (single isomer, unassigned; enantiomer 3) | 78 | 80 | 0.26 |  |  |
